From ChEMBL document CHEMBL1268974, “Synthesis and antitumour activity of glycyrrhetinic acid derivatives” (Bioorg Med Chem, 2010) come the findings set out here.

Structures are written as SMILES. Activity calls are given as the source filed them. The rule behind the calls is not given here.

One assay concerns A549. Kind of assay: Induction of apoptosis in human A549 cells at IC90 concentration after 24 to 48 hrs using acridine orange/ethidium bromide dye by fluorescence microscopic analysis. It is filed as functional, cell-based. Put shortly: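 About 500,000 cells were seeded in flasks and grown for 24 h, then the medium was replaced with compound-containing medium. After 24–48 h, floating cells in the supernatant were pelleted, washed and resuspended in PBS, mixed with acridine orange/ethidium bromide and examined by fluorescence microscopy. Green nuclear fluorescence was scored as apoptotic and red nuclei as necrotic.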

The next assay concerns A2780 (Homo sapiens). In words: Induction of apoptosis in human A2780 cells assessed as DNA ladder formation at IC90 concentration after 24 hrs by agarose gel electrophoresis.

For `COC(=O)[C@@]1(C)CC[C@]2(C)CC[C@]3(C)C(=CC(=O)[C@@H]4[C@@]5(C)CC[C@H](OC(=O)CCN)C(C)(C)[C@@H]5CC[C@]43C)[C@@H]2C1`, the result in the assay on A549 and in the assay on A2780 (Homo sapiens) was Active.
